Laboratory results published in ChEMBL document CHEMBL1156205, “Synthesis and antibacterial activity of new 9-O-arylpropenyloxime ketolides” (2010).
≈ marks a conversion by molar mass, not a printed value.

How the values were obtained:
Assay type in all cases: functional
[1] = system: Streptococcus pyogenes; test: Antibacterial activity against Streptococcus pyogenes ATCC 8668 by agar dilution method
Procedure, shortened: (§1)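 MIC measured by agar dilution on Mueller–Hinton agar. Strains were a reference culture and clinically isolated strains. The pneumococcal isolates were penicillin-susceptible clinical isolates.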

[2] = system: Staphylococcus aureus; test: Antibacterial activity against methicillin-susceptible Staphylococcus aureus ATCC 29213 by agar dilution method
Procedure, shortened: (§2)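 MIC determined by agar dilution on Mueller–Hinton agar against reference strains.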

[3] = system: Streptococcus pneumoniae; test: Antibacterial activity against penicillin-susceptible Streptococcus pneumoniae isolate S2 by agar dilution method; procedure, shortened: as §1
[4] = system: Staphylococcus aureus; test: Antibacterial activity against methicillin-susceptible Staphylococcus aureus isolate 2 by agar dilution method
Procedure, shortened: (§3)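 MIC determined by agar dilution on Mueller–Hinton agar against clinically isolated methicillin-susceptible S. aureus.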

[5] = system: Streptococcus pneumoniae; test: Antibacterial activity against penicillin intermediate-resistant Streptococcus pneumoniae isolate I2 by agar dilution method
Procedure, shortened: (§4)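 MIC determined by agar dilution on Mueller–Hinton agar against clinically isolated penicillin-intermediate-resistant S. pneumoniae.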

[6] = system: Streptococcus pyogenes; test: Antibacterial activity against Streptococcus pyogenes isolate 1 by agar dilution method; procedure, shortened: as §1
[7] = system: Staphylococcus aureus; test: Antibacterial activity against methicillin-resistant Staphylococcus aureus 2 by agar dilution method
Procedure, shortened: (§5)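 MIC determined by agar dilution on Mueller–Hinton agar against clinical strains of methicillin-resistant S. aureus.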

[8] = system: Streptococcus pyogenes; test: Antibacterial activity against Streptococcus pyogenes isolate 3 by agar dilution method; procedure, shortened: as §1
[9] = system: Streptococcus pneumoniae; test: Antibacterial activity against penicillin intermediate-resistant Streptococcus pneumoniae isolate I3 by agar dilution method; procedure, shortened: as §4
[10] = system: Staphylococcus aureus; test: Antibacterial activity against methicillin-resistant Staphylococcus aureus 3 by agar dilution method; procedure, shortened: as §5
[11] = system: Streptococcus pneumoniae; test: Antibacterial activity against Streptococcus pneumoniae ATCC 49619 by agar dilution method; details: ATCC49619; procedure, shortened: as §2
[12] = system: Streptococcus pyogenes; test: Antibacterial activity against Streptococcus pyogenes isolate 2 by agar dilution method; procedure, shortened: as §1
[13] = system: Streptococcus pneumoniae; test: Antibacterial activity against penicillin-susceptible Streptococcus pneumoniae isolate S1 by agar dilution method; procedure, shortened: as §1
[14] = system: Streptococcus pneumoniae; test: Antibacterial activity against penicillin intermediate-resistant Streptococcus pneumoniae isolate I1 by agar dilution method; procedure, shortened: as §4
[15] = system: Staphylococcus aureus; test: Antibacterial activity against methicillin-susceptible Staphylococcus aureus isolate 1 by agar dilution method; procedure, shortened: as §3
[16] = system: Staphylococcus aureus; test: Antibacterial activity against methicillin-susceptible Staphylococcus aureus isolate 3 by agar dilution method; procedure, shortened: as §3
[17] = system: Staphylococcus aureus; test: Antibacterial activity against methicillin-resistant Staphylococcus aureus 1 by agar dilution method; procedure, shortened: as §5

Compound	MIC [1] [µg/mL]	MIC [2] [µg/mL]	MIC [3] [µg/mL]	MIC [4] [µg/mL]	MIC [5] [µg/mL]	MIC [6] [µg/mL]	MIC [7] [µg/mL]	MIC [8] [µg/mL]	MIC [9] [µg/mL]	MIC [10] [µg/mL]	MIC [11] [µg/mL]	MIC [12] [µg/mL]	MIC [13] [µg/mL]	MIC [14] [µg/mL]	MIC [15] [µg/mL]	MIC [16] [µg/mL]	MIC [17] [µg/mL]	MIC50 [5] [µM]	MIC50 [9] [µM]	MIC50 [14] [µM]
CC[C@H]1OC(=O)[C@H](C)C(=O)[C@H](C)[C@@H](O[C@@H]2O[C@H](C)C[C@H](N(C)C)[C@H]2O)[C@](C)(OC)C[C@@H](C)/C(=N\OC/C=C/c2cccs2)[C@H](C)[C@@H](O)[C@]1(C)O	0.06 (≈ 0.0828 µM)	0.5 (≈ 0.69 µM)	0.06 (≈ 0.0828 µM)	0.25 (≈ 0.345 µM)	0.125 (≈ 0.172 µM)	0.06 (≈ 0.0828 µM)	128 (≈ 177 µM)	0.06 (≈ 0.0828 µM)	0.125 (≈ 0.172 µM)	0.25 (≈ 0.345 µM)	0.06 (≈ 0.0828 µM)	0.06 (≈ 0.0828 µM)	0.06 (≈ 0.0828 µM)	32 (≈ 44.1 µM)	0.5 (≈ 0.69 µM)	0.25 (≈ 0.345 µM)	128 (≈ 177 µM)			
CC[C@H]1OC(=O)[C@H](C)C(=O)[C@H](C)[C@@H](O[C@@H]2O[C@H](C)C[C@H](N(C)C)[C@H]2O)[C@](C)(OC)C[C@@H](C)/C(=N\OC/C=C/c2cnc3ccccc3c2)[C@H](C)[C@@H](O)[C@]1(C)O	0.06 (≈ 0.0779 µM)	0.25 (≈ 0.325 µM)	0.06 (≈ 0.0779 µM)	0.25 (≈ 0.325 µM)	0.06 (≈ 0.0779 µM)	0.06 (≈ 0.0779 µM)	128 (≈ 166 µM)	0.06 (≈ 0.0779 µM)	4 (≈ 5.19 µM)	0.25 (≈ 0.325 µM)	0.06 (≈ 0.0779 µM)	0.06 (≈ 0.0779 µM)	0.06 (≈ 0.0779 µM)	64 (≈ 83.1 µM)	0.25 (≈ 0.325 µM)	0.25 (≈ 0.325 µM)	128 (≈ 166 µM)			
CC[C@H]1OC(=O)[C@H](C)C(=O)[C@H](C)[C@@H](O[C@@H]2O[C@H](C)C[C@H](N(C)C)[C@H]2O)[C@](C)(OC)C[C@@H](C)/C(=N\OC/C=C/c2ccc3[nH]ccc3c2)[C@H](C)[C@@H](O)[C@]1(C)O	0.25 (≈ 0.33 µM)	1 (≈ 1.32 µM)	0.06 (≈ 0.0792 µM)	1 (≈ 1.32 µM)	0.25 (≈ 0.33 µM)	0.06 (≈ 0.0792 µM)	128 (≈ 169 µM)	0.25 (≈ 0.33 µM)	0.25 (≈ 0.33 µM)	1 (≈ 1.32 µM)	0.25 (≈ 0.33 µM)	0.25 (≈ 0.33 µM)	0.06 (≈ 0.0792 µM)	32 (≈ 42.2 µM)	1 (≈ 1.32 µM)	1 (≈ 1.32 µM)	128 (≈ 169 µM)			
CC[C@H]1OC(=O)[C@H](C)C(=O)[C@H](C)[C@@H](O[C@@H]2O[C@H](C)C[C@H](N(C)C)[C@H]2O)[C@](C)(OC)C[C@@H](C)/C(=N\OC/C=C/c2ccc3c(c2)CCC3=O)[C@H](C)[C@@H](O)[C@]1(C)O	0.25 (≈ 0.323 µM)	1 (≈ 1.29 µM)	0.06 (≈ 0.0776 µM)	1 (≈ 1.29 µM)	0.25 (≈ 0.323 µM)	0.06 (≈ 0.0776 µM)	128 (≈ 166 µM)	0.25 (≈ 0.323 µM)	8 (≈ 10.3 µM)	1 (≈ 1.29 µM)	0.25 (≈ 0.323 µM)	0.25 (≈ 0.323 µM)	0.06 (≈ 0.0776 µM)	64 (≈ 82.8 µM)	1 (≈ 1.29 µM)	1 (≈ 1.29 µM)	128 (≈ 166 µM)			
CC[C@H]1OC(=O)[C@H](C)C(=O)[C@H](C)[C@@H](O[C@@H]2O[C@H](C)C[C@H](N(C)C)[C@H]2O)[C@](C)(OC)C[C@@H](C)/C(=N\OC/C=C/c2cccc(C3OCCO3)c2)[C@H](C)[C@@H](O)[C@]1(C)O	0.25 (≈ 0.316 µM)	0.5 (≈ 0.632 µM)	0.06 (≈ 0.0759 µM)	1 (≈ 1.26 µM)	0.25 (≈ 0.316 µM)	0.06 (≈ 0.0759 µM)	128 (≈ 162 µM)	0.25 (≈ 0.316 µM)	0.25 (≈ 0.316 µM)	1 (≈ 1.26 µM)	0.25 (≈ 0.316 µM)	0.25 (≈ 0.316 µM)	0.06 (≈ 0.0759 µM)	64 (≈ 80.9 µM)	1 (≈ 1.26 µM)	0.5 (≈ 0.632 µM)	128 (≈ 162 µM)			
CC[C@H]1OC(=O)[C@H](C)C(=O)[C@H](C)[C@@H](O[C@@H]2O[C@H](C)C[C@H](N(C)C)[C@H]2O)[C@](C)(OC)C[C@@H](C)/C(=N\OC/C=C/c2ccc3c(c2)OCO3)[C@H](C)[C@@H](O)[C@]1(C)O	0.25 (≈ 0.328 µM)	1 (≈ 1.31 µM)	0.06 (≈ 0.0786 µM)	0.5 (≈ 0.655 µM)	0.25 (≈ 0.328 µM)	0.06 (≈ 0.0786 µM)	128 (≈ 168 µM)	0.25 (≈ 0.328 µM)	0.25 (≈ 0.328 µM)	1 (≈ 1.31 µM)	0.25 (≈ 0.328 µM)	0.25 (≈ 0.328 µM)	0.06 (≈ 0.0786 µM)	64 (≈ 83.9 µM)	1 (≈ 1.31 µM)	0.5 (≈ 0.655 µM)	128 (≈ 168 µM)			
CC[C@H]1OC(=O)[C@H](C)[C@@H](O[C@H]2C[C@@](C)(OC)[C@@H](O)[C@H](C)O2)[C@H](C)[C@@H](O[C@@H]2O[C@H](C)C[C@H](N(C)C)[C@H]2O)[C@](C)(O)C[C@@H](C)C(=O)[C@H](C)[C@@H](O)[C@]1(C)O [ERYTHROMYCIN]																		> 128	> 128	> 128
